Active and inactive are the calls of the source. The rule behind the calls is not given here.
Columns and labels:
[1] = system: HeLa; assay: Antiproliferative activity against human HeLa cells assessed as median dose after 24 hrs; type: functional
Procedure, shortened: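 HeLa cells treated for 24 h with each agent alone and in combinations. The median dose (Dm) was taken from the median dose plot, and combination index was computed as CI = (D)1/(Dx)1 + (D)2/(Dx)2.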

[2] = system: HeLa; assay: Induction of mitotic microtubule depolymerization in human HeLa cells assessed as multipolar spindle formation at 30 nM after 24 hrs by Hoechst 33258 dye-based fluorescence microscopy; type: cell-based
[3] = system: HeLa; assay: Induction of apoptosis in human HeLa cells assessed as caspase-3 dependent PARP cleavage at 30 nM after 24 hrs by Western blot analysis; type: functional, cell-based
Procedure, shortened: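 HeLa cells were treated with vehicle or 30 nM for 24 h and washed twice in PBS. Lysates were Western blotted with antibodies to JNK1, phospho-JNK, procaspase-3 and PARP.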

[4] = system: HeLa; assay: Induction of apoptosis in human HeLa cells assessed as genomic DNA fragmentation at 7 to 30 nM after 40 hrs by ethidium bromide staining-based electrophoresis; type: functional, cell-based
[5] = system: HeLa; assay: Induction of apoptosis in human HeLa cells assessed as apoptotic cells at 35 nM after 24 hrs by annexin V-FITC/propidium iodide staining-based FACS analysis; type: functional
Procedure, shortened: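 HeLa cells were exposed to 35 nM for 10 or 24 h, stained with annexin V and propidium iodide using a kit, and apoptotic cells were quantified by FACS. Nocodazole (700 nM) served as comparator.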

[6] = system: HeLa; assay: Inhibition of microtubule-kinetochore tension in human HeLa cells assessed as Mad2 accumulation at kinetochoric region at 15 to 45 nM after 24 hrs by Hoechst 33258 dye-based Hec1 staining assay; type: cell-based
[7] = system: MCF7; assay: Inhibition of microtubule (unknown origin) dynamics in GFP-tubulin transfected human MCF7 cells assessed as decrease in microtubule catastrophe frequency at 15 nM by confocal laser scanning microscopy relative to control; type: cell-based
Procedure, shortened: (§1)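 EGFP-tubulin transfected MCF-7 cells were treated with vehicle or 15 nM, and individual microtubules were tracked by confocal laser scanning microscopy, 20 microtubules per condition. Life-history parameters were derived as previously described. Significance was tested by one-way ANOVA.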

[8] = system: MCF7; assay: Inhibition of microtubule (unknown origin) dynamics in GFP-tubulin transfected human MCF7 cells assessed as increase in microtubule rescue frequency at 15 nM by confocal laser scanning microscopy relative to control; type: cell-based
Procedure, shortened: (§2)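 EGFP-tubulin-transfected MCF-7 cells grown in EMEM with 10% FBS at 37 °C in 5% CO2, exposed to 15 nM compound (DMSO vehicle) or vehicle. Individual microtubules were followed by time-lapse confocal laser scanning microscopy and life-history traces were recorded. Kinetic parameters were derived from these traces, 20 microtubules per condition. Significance was tested by one-way ANOVA.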

[9] = system: MCF7; assay: Inhibition of microtubule (unknown origin) dynamics in GFP-tubulin transfected human MCF7 cells assessed as microtubule rescue events at 15 nM by confocal laser scanning microscopy (reference value: 10 +/- 2 events/min); type: cell-based; procedure, shortened: as §2
[10] = system: MCF7; assay: Inhibition of microtubule (unknown origin) dynamics in GFP-tubulin transfected human MCF7 cells assessed as microtubule pause time at 15 nM by confocal laser scanning microscopy (reference value: 35 +/- 8 %); type: cell-based; design: scale not given: the % may be the effect or the level left; procedure, shortened: as §2
[11] = system: MCF7; assay: Inhibition of microtubule (unknown origin) dynamics in GFP-tubulin transfected human MCF7 cells assessed as microtubule growth time at 15 nM by confocal laser scanning microscopy (reference value: 0.9 +/- 0.1 min); type: cell-based; procedure, shortened: as §2
[12] = system: MCF7; assay: Inhibition of microtubule (unknown origin) dynamics in GFP-tubulin transfected human MCF7 cells assessed as decrease in microtubule growth rate at 15 nM by confocal laser scanning microscopy relative to control; type: cell-based; procedure, shortened: as §1
[13] = system: HeLa; assay: Induction of mitotic microtubule depolymerization in human HeLa cells at 30 nM after 24 hrs by Hoechst 33258 dye-based fluorescence microscopy; type: cell-based
[14] = system: HeLa; assay: Induction of mitotic microtubule depolymerization in human HeLa cells assessed as unorganized chromosomes at metaphase plate at 15 nM after 24 hrs by Hoechst 33258 dye-based fluorescence microscopy; type: cell-based
[15] = system: HeLa; assay: Antimitotic activity in human HeLa cells assessed as increase in phosphohistone H3 (Ser10) positive cell population at 30 nM after 24 hrs by fluorescence microscopic analysis (reference value: 3 +/- 0.3 %); type: functional
[16] = system: HeLa; assay: Antimitotic activity in human HeLa cells assessed as increase in phosphohistone H3 (Ser10) positive cell population after 24 hrs by fluorescence microscopic analysis; type: functional, cell-based
[17] = system: HeLa; assay: Inhibition of mitosis in human HeLa cells assessed as mitotic index ratio at 15 nM after 24 hrs by Hoechst 33258 DNA staining assay (reference value: 3.2); type: functional
Procedure, shortened: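 HeLa cells were treated with vehicle or 7, 15 or 30 nM compound for 24 or 48 h. DNA was stained with Hoechst 33258, and mitotic cells were counted by fluorescence microscopy to give the mitotic index, compared against vehicle-treated cells.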

[18] = system: MCF7; assay: Cytotoxicity against human MCF7 cells after 24 to 48 hrs by trypan blue assay; type: functional, cell-based
Procedure, shortened: (§3)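 Cells were seeded at 1 × 10^5 cells/mL, grown 24 h at 37 °C in 5% CO2, then given vehicle (0.1% DMSO) or 1–80 nM for a further 24 or 48 h. Attached plus floating cells were counted after trypan blue staining. Percent inhibition was plotted against concentration to give IC50. Average of three independent experiments.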

[19] = target: Tubulin (Homo sapiens) (UniProt P68371+Q9H4B7+P0DPH7+P68366+Q13509+Q71U36+P04350+Q3ZCM7+P07437+P68363+Q9BQE3+Q6PEY2+Q13885+Q9BVA1+Q9BUF5); assay: (§4) Binding affinity to tubulin (unknown origin) after 15 mins by fluorescence spectrophotometry; type: protein-complex assay
Procedure, shortened: (§5)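 Goat brain tubulin (2 μM) was incubated with ligand (5–100 μM) in 25 mM Pipes pH 6.8 for 15 min at 25 °C, read with excitation 295 nm and emission 336 nm in a 0.3 cm cell. No inner-filter correction was applied. ΔF was fitted to a quadratic binding equation to give Kd. Value is the average of five independent experiments.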

[20] = target: Tubulin; assay: as §4; type: protein-complex assay, Homo sapiens; procedure, shortened: as §5
[21] = species: Homo sapiens; assay: Inhibition of microtubule (unknown origin) assembly at 5 uM after 20 mins by transmission electron microscopy
Procedure, shortened: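 Goat brain tubulin (10 μM) was preincubated with 5 or 10 μM on ice for 20 min, then polymerized with 1 mM GTP at 37 °C in glutamate assembly buffer. Polymers were fixed in 0.5% glutaraldehyde, negatively stained with 2% uranyl acetate, and imaged by transmission EM.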

[22] = species: Capra hircus; assay: Inhibition of goat brain tubulin polymerization at 5 uM incubated for 20 mins prior to GTP addition measured for 30 mins by 90 degree light scattering-based fluorescence spectrophotometric method
Procedure, shortened: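 Goat brain tubulin (10 μM) was preincubated with compound (5 μM; or 1, 5, 7, 10 μM) in 1 M monosodium glutamate, 3 mM MgCl2, 1 mM EGTA, 25 mM Pipes pH 6.8 on ice for 20 min. GTP (1 mM) was then added and assembly followed by 90° light scattering at 400 nm for 30 min at 37 °C. Experiment run twice.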

[23] = system: HeLa; assay: Cytotoxicity against human HeLa cells after 24 to 48 hrs by trypan blue assay; type: functional, cell-based; procedure, shortened: as §3

CC[C@H](C)[C@@H]([C@@H](CC(=O)NC[C@H]1O[C@H](C(=O)NCCc2ccccc2)[C@@H](OC)[C@@H]1OC)OC)N(C)C(=O)[C@@H](NC(=O)[C@@H](NC)C(C)C)C(C)C
Activity [1]: 8.9 nM
Activity [2]: Active
Activity [3]: Active
Activity [4]: Active
Activity [5]: 65.3%
Activity [6]: Active
inhibition [7]: 32%
inhibition [8]: 40%
Activity [9]: 12 min⁻¹
Activity [10]: 59%
TIME [11]: 0.00833 h
inhibition [12]: 27%
Activity [13]: Active
Activity [14]: Active
Activity [15]: 14%
Activity [16]: Dose-dependent effect
Ratio [17]: 9
IC50 [18]: 15 nM
Activity [19]: Dose-dependent effect
Kd [20]: 29400 nM
inhibition [21]: Active
inhibition [22]: 37%
IC50 [23]: 6.8 nM
